Results from different studies.
Each line is one published result; the experiments were not run side by side.
HLA class I histocompatibility antigen, B alpha chain: HLA class I histocompatibility antigen, B alpha chain (Homo sapiens, UniProt P01889)
blaNDM-1: Metallo-beta-lactamase type 2 (blaNDM-1, Klebsiella pneumoniae, UniProt C7C422)
HTR2B: 5-hydroxytryptamine receptor 2B (HTR2B, Homo sapiens, UniProt P41595)
dxs: 1-deoxy-D-xylulose-5-phosphate synthase (dxs, Deinococcus radiodurans, UniProt Q9RUB5)
FAAH: Fatty-acid amide hydrolase 1 (FAAH, Homo sapiens, UniProt O00519)

Compound | target | read-out | action | method | pH | setting | IC50 [µM]
CC[C@H](C)[C@H](NC(=O)[C@@H](NC(=O)[C@@H](NC(=O)[C@H](CC(N)=O)NC(=O)[C@@H](NC(=O)[C@H](CO)NC(=O)[C@H](CC(N)=O)NC(=O)[C@H](CC(C)C)NC(=O)[C@@H](N)Cc1ccc(O)cc1)[C@@H](C)O)C(C)C)[C@@H](C)O)C(=O)O | HLA class I histocompatibility antigen, B alpha chain | ligand displacement |  | radioligand |  |  | 7.93
Cc1c2ccncc2c(C)c2c1[nH]c1ccccc12 | blaNDM-1 | enzyme activity | inhibitor |  |  |  | > 30
CC(C)[C@H](NC(=O)[C@@H](NC(=O)[C@@H](NC(=O)[C@@H](NC(=O)[C@@H](NC(=O)[C@H](Cc1ccccc1)NC(=O)[C@H](CCC(=O)O)NC(=O)[C@@H](N)CC(=O)O)C(C)C)C(C)C)C(C)C)[C@@H](C)O)C(=O)O | HLA class I histocompatibility antigen, B alpha chain | ligand displacement |  | radioligand |  |  | 52.8
C[C@H](N)[C@H](O)c1cccc(O)c1 | HTR2B | calcium signal | antagonist | fluorescence |  |  | 7.38
CC[C@H](C)[C@H](NC(=O)[C@H](CCCNC(=N)N)NC(=O)[C@@H]1CCCN1C(=O)[C@H](C)N)C(=O)N[C@H](C(=O)N[C@@H](Cc1ccccc1)C(=O)NCC(=O)NCC(=O)N1CCC[C@H]1C(=O)O)[C@@H](C)O | HLA class I histocompatibility antigen, B alpha chain | ligand displacement |  | radioligand |  |  | 0.059
Ic1ccccc1CN[C@@H]1C2CCN(CC2)[C@@H]1C(c1ccccc1)c1ccccc1 (racemic) | Substance-P receptor (TACR1, Homo sapiens, UniProt P25103) | ligand displacement |  | radioligand |  |  | 0.00725
OCCN(CCO)c1nc(N2CCCCC2)c2nc(N(CCO)CCO)nc(N3CCCCC3)c2n1 | blaNDM-1 | enzyme activity | inhibitor |  |  |  | > 10
CSCC[C@H](NC(=O)[C@H](C)NC(=O)[C@H](CC(C)C)NC(=O)[C@H](C)NC(=O)[C@H](Cc1c[nH]c2ccccc12)NC(=O)[C@H](C)NC(=O)[C@@H](NC(=O)[C@@H]1CCCN1C(=O)[C@H](CO)NC(=O)[C@H](CO)NC(=O)[C@@H](N)CO)C(C)C)C(=O)N[C@@H](CCCNC(=N)N)C(=O)O | dxs | enzyme activity | inhibitor | absorbance |  |  | 9.5
O=C(O)c1ccccn1 | blaNDM-1 | enzyme activity | inhibitor | fluorescence |  |  | 84
CCCCCNC(=N)N/N=C/c1c[nH]c2ccc(OC)cc12 | HTR2B | ligand displacement |  | radioligand |  |  | 0.008
CC(=O)c1cc(O)c2ccccc2c1O | mRNA cap guanine-N(7) methyltransferase (RNMT, Homo sapiens, UniProt O43148) | enzyme activity | inhibitor |  |  |  | 63.3
C[C@H](N)Cn1ncc2ccc3c(c21)CCCO3 | D(3) dopamine receptor (Drd3, Rattus norvegicus, UniProt P19020) | ligand displacement |  | radioligand |  |  | 7.2
CN(Cc1ccccc1)C(=O)Oc1nsnc1N1CCCCC1 | FAAH | enzyme activity | inhibitor |  |  | cell membranes | 0.0631
CC[C@H](C)[C@H](NC(=O)[C@H](CC(C)C)NC(=O)CN)C(=O)N[C@H](C(=O)N[C@@H](CC(C)C)C(=O)N[C@@H](CO)C(=O)N[C@@H](Cc1ccc(O)cc1)C(=O)N[C@@H](Cc1c[nH]cn1)C(=O)N[C@@H](CC(C)C)C(=O)O)[C@@H](C)O | HLA class I histocompatibility antigen, B alpha chain | ligand displacement |  | radioligand |  |  | 14.3
CCCCCCCCCCCCCCC(Br)C(=O)O (stereo not drawn) | Palmitoyltransferase ZDHHC20 (ZDHHC20, Homo sapiens, UniProt Q5W0Z9) | enzyme activity | inhibitor |  |  |  | 5.33
c1ccc(CNCc2ccccn2)nc1 | blaNDM-1 | enzyme activity | inhibitor | fluorescence |  |  | 2.6
COc1nn([C@@H](C)c2ccc(CC(C)C)cc2)c(=O)o1 | FAAH | enzyme activity | inhibitor |  |  | cell membranes | 0.011
Fc1ccc(CC(c2ccccc2)N2CCCC2)cc1 (stereo not drawn) | Sigma intracellular receptor 2 (Tmem97, Rattus norvegicus, UniProt Q5U3Y7) | ligand displacement |  | radioligand |  |  | > 10
CSCC[C@H](NC(=O)[C@H](CCC(N)=O)NC(=O)[C@H](C)NC(=O)[C@H](CO)NC(=O)[C@@H](N)CO)C(=O)N[C@@H](CC(N)=O)C(=O)N[C@@H](CC(C)C)C(=O)N[C@@H](CC(N)=O)C(=O)N[C@H](C(=O)N[C@@H](Cc1ccccc1)C(=O)N[C@@H](CC(C)C)C(=O)N[C@@H](CC(N)=O)C(=O)O)[C@@H](C)O | dxs | enzyme activity | inhibitor | absorbance | pH 7.6 | with preincubation | 49
O=C(O)C1CSC(C(=O)O)N1 (stereo not drawn) | blaNDM-1 | enzyme activity | inhibitor | fluorescence |  |  | 55
C[C@H](NC(=O)[C@@H](CCC(=O)O)NC(=O)CN1CCN(CC(=O)O)CCN(CC(=O)O)CCN(CC(=O)O)CC1)C(=O)N[C@@H](Cc1ccc(O)cc1)C(=O)NCC(=O)N[C@@H](Cc1c[nH]c2ccccc12)C(=O)N[C@H](C(=O)N[C@@H](CC(=O)O)C(=O)N[C@@H](Cc1cccc2ccccc12)C(N)=O)c1ccccc1 | Gastrin/cholecystokinin type B receptor (CCKBR, Homo sapiens, UniProt P32239) | ligand displacement |  | radioligand |  |  | 0.184
